How the values were obtained:
OVCAR-3 = assay: Growth inhibition of human OVCAR3 cells assessed as cell growth at 10 uM after 48 hrs by sulforhodamine B assay; type: functional; conditions: OVCAR-3, 48 h, read-out: Activity
In short: (§1)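 NCI 60-cell-line panel screen (nine cancer types). Compounds added at single concentration 10^-5 M, cultures incubated 48 h; growth inhibition percentages reported.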

RXF 393 = assay: Growth inhibition of human RXF393 cells assessed as cell growth at 10 uM after 48 hrs by sulforhodamine B assay; type: functional; conditions: RXF 393, 48 h, read-out: Activity; in short: as §1
DU-145 = assay: Growth inhibition of human DU145 cells assessed as cell growth at 10 uM after 48 hrs by sulforhodamine B assay; type: functional; conditions: DU-145, 48 h, read-out: Activity; in short: as §1
Malme-3M = assay: Growth inhibition of human MALME-3M cells assessed as cell growth at 10 uM after 48 hrs by sulforhodamine B assay; type: functional; conditions: read-out: Activity; in short: as §1
CCRF-CEM = assay: Growth inhibition of human CCRF-CEM cells assessed as cell growth at 10 uM after 48 hrs by sulforhodamine B assay; type: functional; conditions: read-out: Activity; in short: as §1
T47D = assay: Growth inhibition of human T47D cells assessed as cell growth at 10 uM after 48 hrs by sulforhodamine B assay; type: functional; conditions: read-out: Activity
In short: (§2)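 NCI 60-cell-line panel from nine tumour types (leukaemia, lung, colon, CNS, melanoma, ovarian, renal, prostate, breast). Each compound was added at one single concentration, and cultures were incubated for 48 h. Results are reported as percent growth inhibition.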

TK-10 = assay: Growth inhibition of human TK10 cells assessed as cell growth at 10 uM after 48 hrs by sulforhodamine B assay; type: functional; conditions: TK-10, 48 h, read-out: Activity; in short: as §2
A549 = assay: Growth inhibition of human A549/ATCC cells assessed as cell growth at 10 uM after 48 hrs by sulforhodamine B assay; type: functional; conditions: A549, 48 h, read-out: Activity; in short: as §1
MCF7 = assay: Growth inhibition of human MCF7 cells assessed as cell growth at 10 uM after 48 hrs by sulforhodamine B assay; type: functional; conditions: MCF7, 48 h, read-out: Activity; in short: as §1
HL-60 = assay: Cytotoxicity in human HL60 cells assessed as reduction in cell viability incubated for 48 hrs by MTT assay; type: functional, cell-based; conditions: HL-60, 48 h
In short: (§3)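 HepG2 and HL60 (ATCC) grown in DMEM with 10% FBS, 2 mM L-glutamine, penicillin/streptomycin, amphotericin B at 37 °C, 5% CO2. Samples dissolved in DMSO, diluted thousandfold in assay. Cells seeded in serum-free medium, treated with serial concentrations 48 h; MTT 4 h, formazan dissolved in acidified isopropanol, A570. Triplicates averaged; viability relative to untreated/vehicle control.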

NCI-H23 = assay: Growth inhibition of human NCI-H23 cells assessed as cell growth at 10 uM after 48 hrs by sulforhodamine B assay; type: functional; conditions: NCI-H23, 48 h, read-out: Activity; in short: as §1
RPMI-8226 = assay: Growth inhibition of human RPMI8226 cells assessed as cell growth at 10 uM after 48 hrs by sulforhodamine B assay; type: functional; conditions: RPMI-8226, 48 h, read-out: Activity; in short: as §1
SF-539 = assay: Growth inhibition of human SF539 cells assessed as cell growth at 10 uM after 48 hrs by sulforhodamine B assay; type: functional; conditions: SF-539, 48 h, read-out: Activity; in short: as §1
SW-620 = assay: Growth inhibition of human SW620 cells assessed as cell growth at 10 uM after 48 hrs by sulforhodamine B assay; type: functional; conditions: SW-620, 48 h, read-out: Activity; in short: as §2
HOP-92 = assay: Growth inhibition of human HOP92 cells assessed as cell growth at 10 uM after 48 hrs by sulforhodamine B assay; type: functional; conditions: HOP-92, 48 h, read-out: Activity; in short: as §1
NCI/ADR-RES = assay: Growth inhibition of human NCI-ADR-RES cells assessed as cell growth at 10 uM after 48 hrs by sulforhodamine B assay; type: functional; conditions: read-out: Activity; in short: as §1
UO-31 = assay: Growth inhibition of human UO31 cells assessed as cell growth at 10 uM after 48 hrs by sulforhodamine B assay; type: functional; conditions: UO-31, 48 h, read-out: Activity; in short: as §2
NCI-H322M = assay: Growth inhibition of human NCI-H322M cells assessed as cell growth at 10 uM after 48 hrs by sulforhodamine B assay; type: functional; conditions: read-out: Activity; in short: as §1
HCT-116 = assay: Growth inhibition of human HCT116 cells assessed as cell growth at 10 uM after 48 hrs by sulforhodamine B assay; type: functional; conditions: HCT-116, 48 h, read-out: Activity; in short: as §1
M14 = assay: Growth inhibition of human M14 cells assessed as cell growth at 10 uM after 48 hrs by sulforhodamine B assay; type: functional; conditions: M14, 48 h, read-out: Activity; in short: as §1
A498 = assay: Growth inhibition of human A498 cells assessed as cell growth at 10 uM after 48 hrs by sulforhodamine B assay; type: functional; conditions: A498, 48 h, read-out: Activity; in short: as §1
SNB-19 = assay: Growth inhibition of human SNB19 cells assessed as cell growth at 10 uM after 48 hrs by sulforhodamine B assay; type: functional; conditions: SNB-19, 48 h, read-out: Activity; in short: as §2
OVCAR-4 = assay: Growth inhibition of human OVCAR4 cells assessed as cell growth at 10 uM after 48 hrs by sulforhodamine B assay; type: functional; conditions: OVCAR-4, 48 h, read-out: Activity; in short: as §1
HepG2 = assay: Cytotoxicity in human HepG2 cells assessed as reduction in cell viability incubated for 48 hrs by MTT assay; type: functional, cell-based; conditions: HepG2, 48 h; in short: as §3
SNB-75 = assay: Growth inhibition of human SNB75 cells assessed as cell growth at 10 uM after 48 hrs by sulforhodamine B assay; type: functional; conditions: SNB-75, 48 h, read-out: Activity; in short: as §2
HT-29 = assay: Growth inhibition of human HT-29 cells assessed as cell growth at 10 uM after 48 hrs by sulforhodamine B assay; type: functional; conditions: HT-29, 48 h, read-out: Activity; in short: as §1
ACHN = assay: Growth inhibition of human ACHN cells assessed as cell growth at 10 uM after 48 hrs by sulforhodamine B assay; type: functional; conditions: read-out: Activity; in short: as §1
NCI-H460 = assay: Growth inhibition of human NCI-H460 cells assessed as cell growth at 10 uM after 48 hrs by sulforhodamine B assay; type: functional; conditions: NCI-H460, 48 h, read-out: Activity; in short: as §1
SF-268 = assay: Growth inhibition of human SF268 cells assessed as cell growth at 10 uM after 48 hrs by sulforhodamine B assay; type: functional; conditions: SF-268, 48 h, read-out: Activity; in short: as §1
PC-3 = assay: Growth inhibition of human PC3 cells assessed as cell growth at 10 uM after 48 hrs by sulforhodamine B assay; type: functional; conditions: PC-3, 48 h, read-out: Activity; in short: as §1
BT-549 = assay: Growth inhibition of human BT549 cells assessed as cell growth at 10 uM after 48 hrs by sulforhodamine B assay; type: functional; conditions: BT-549, 48 h, read-out: Activity; in short: as §1
SK-MEL-2 = assay: Growth inhibition of human SK-MEL-2 cells assessed as cell growth at 10 uM after 48 hrs by sulforhodamine B assay; type: functional; conditions: SK-MEL-2, 48 h, read-out: Activity; in short: as §1
LOX IMVI = assay: Growth inhibition of human LOXIMVI cells assessed as cell growth at 10 uM after 48 hrs by sulforhodamine B assay; type: functional; conditions: read-out: Activity; in short: as §1

CCOc1ccc(-n2nc(C(=O)Nc3ccccc3)nc2-c2cc(OC)c(OC)c(OC)c2)cc1
growth at 10 µM (OVCAR-3): 43.2% | growth at 10 µM (RXF 393): 69.2% | growth at 10 µM (DU-145): 89.6% | growth at 10 µM (Malme-3M): 54.5% | growth at 10 µM (CCRF-CEM): 50.8% | growth at 10 µM (T47D): 39.4% | growth at 10 µM (TK-10): 72.5% | growth at 10 µM (A549): 41.4% | growth at 10 µM (MCF7): 37% | IC50 (HL-60): 1.28 µM | growth at 10 µM (NCI-H23): 66.6% | growth at 10 µM (RPMI-8226): 47.4% | growth at 10 µM (SF-539): 62% | growth at 10 µM (SW-620): 36.1% | growth at 10 µM (HOP-92): 46% | growth at 10 µM (NCI/ADR-RES): 45.7% | growth at 10 µM (UO-31): 37.7% | growth at 10 µM (NCI-H322M): 67.6% | growth at 10 µM (HCT-116): 21.2% | growth at 10 µM (M14): 38% | growth at 10 µM (A498): 10.3% | growth at 10 µM (SNB-19): 55.8% | growth at 10 µM (OVCAR-4): 59.5% | IC50 (HepG2): 41.8 µM | growth at 10 µM (SNB-75): 35.1% | growth at 10 µM (HT-29): 13% | growth at 10 µM (ACHN): 62.8% | growth at 10 µM (NCI-H460): 27.9% | growth at 10 µM (SF-268): 76.5% | growth at 10 µM (PC-3): 44.9% | growth at 10 µM (BT-549): 60.9% | growth at 10 µM (SK-MEL-2): 37.7% | growth at 10 µM (LOX IMVI): 55.8%

CCOc1ccc(-n2nc(C(=O)Nc3cccc(OC)c3)nc2-c2cc(OC)c(OC)c(OC)c2)cc1
growth at 10 µM (OVCAR-3): 78.7% | growth at 10 µM (RXF 393): 90.2% | growth at 10 µM (DU-145): 94.8% | growth at 10 µM (Malme-3M): 91.7% | growth at 10 µM (CCRF-CEM): 51.9% | growth at 10 µM (T47D): 58.5% | growth at 10 µM (TK-10): 93.6% | growth at 10 µM (A549): 68.2% | growth at 10 µM (MCF7): 83.5% | IC50 (HL-60): 16.6 µM | growth at 10 µM (NCI-H23): 85.9% | growth at 10 µM (RPMI-8226): 27.9% | growth at 10 µM (SF-539): 90.2% | growth at 10 µM (SW-620): 99.7% | growth at 10 µM (HOP-92): 67.2% | growth at 10 µM (NCI/ADR-RES): 77.5% | growth at 10 µM (UO-31): 50.9% | growth at 10 µM (NCI-H322M): 79.8% | growth at 10 µM (HCT-116): 67.3% | growth at 10 µM (M14): 83.7% | growth at 10 µM (A498): 78.8% | growth at 10 µM (SNB-19): 83.9% | growth at 10 µM (OVCAR-4): 75.1% | IC50 (HepG2): 36.8 µM | growth at 10 µM (SNB-75): 68.1% | growth at 10 µM (HT-29): 78.3% | growth at 10 µM (ACHN): 77.9% | growth at 10 µM (NCI-H460): 79.3% | growth at 10 µM (SF-268): 80.7% | growth at 10 µM (PC-3): 59% | growth at 10 µM (BT-549): 72.3% | growth at 10 µM (SK-MEL-2): 86.9% | growth at 10 µM (LOX IMVI): 80.8%

CCOc1ccc(-n2nc(C(=O)Nc3ccccc3OC)nc2-c2cc(OC)c(OC)c(OC)c2)cc1
growth at 10 µM (OVCAR-3): 95.6% | growth at 10 µM (RXF 393): 88.4% | growth at 10 µM (DU-145): 95.6% | growth at 10 µM (Malme-3M): 99.8% | growth at 10 µM (CCRF-CEM): 94% | growth at 10 µM (T47D): 50.2% | growth at 10 µM (TK-10): 89.2% | growth at 10 µM (A549): 77.3% | growth at 10 µM (MCF7): 77.4% | growth at 10 µM (NCI-H23): 97.8% | growth at 10 µM (RPMI-8226): 68.2% | growth at 10 µM (SF-539): 85.7% | growth at 10 µM (SW-620): 100% | growth at 10 µM (HOP-92): 86.8% | growth at 10 µM (NCI/ADR-RES): 85.3% | growth at 10 µM (UO-31): 59.6% | growth at 10 µM (NCI-H322M): 77.4% | growth at 10 µM (HCT-116): 72.7% | growth at 10 µM (M14): 92.8% | growth at 10 µM (A498): 83.8% | growth at 10 µM (SNB-19): 88.5% | growth at 10 µM (OVCAR-4): 72.9% | growth at 10 µM (SNB-75): 66.6% | growth at 10 µM (HT-29): 74% | growth at 10 µM (ACHN): 79.3% | growth at 10 µM (NCI-H460): 83.4% | growth at 10 µM (SF-268): 89.2% | growth at 10 µM (PC-3): 65.5% | growth at 10 µM (BT-549): 77.6% | growth at 10 µM (SK-MEL-2): 81.9% | growth at 10 µM (LOX IMVI): 92.2%

Reference: ChEMBL document CHEMBL4138126, “Synthesis, antiproliferative, anti-tubulin activity, and docking study of new 1,2,4-triazoles as potential combretastatin analogues” (Eur J Med Chem, 2017)
